In ChEMBL document CHEMBL1134575, “Synthesis, molecular modeling, and structure-activity relationship of benzophenone-based CAAX-peptidomimetic farnesyltransferase inhibitors” (J Med Chem, 2001):

Molecular target: T1, Farnesyltransferase (Saccharomyces cerevisiae S288c, UniProt P22007+P29703)
T1 sequence (P29703 whole entry): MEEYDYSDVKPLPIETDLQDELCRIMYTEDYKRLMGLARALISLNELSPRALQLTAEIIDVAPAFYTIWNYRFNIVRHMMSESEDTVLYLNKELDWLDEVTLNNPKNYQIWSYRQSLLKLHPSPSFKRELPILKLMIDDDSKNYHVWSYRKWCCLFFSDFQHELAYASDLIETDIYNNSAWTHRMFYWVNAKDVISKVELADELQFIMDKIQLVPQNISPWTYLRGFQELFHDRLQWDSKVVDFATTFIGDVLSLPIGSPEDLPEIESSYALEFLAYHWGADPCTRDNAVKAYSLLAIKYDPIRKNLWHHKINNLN
T1 sequence (P22007 whole entry): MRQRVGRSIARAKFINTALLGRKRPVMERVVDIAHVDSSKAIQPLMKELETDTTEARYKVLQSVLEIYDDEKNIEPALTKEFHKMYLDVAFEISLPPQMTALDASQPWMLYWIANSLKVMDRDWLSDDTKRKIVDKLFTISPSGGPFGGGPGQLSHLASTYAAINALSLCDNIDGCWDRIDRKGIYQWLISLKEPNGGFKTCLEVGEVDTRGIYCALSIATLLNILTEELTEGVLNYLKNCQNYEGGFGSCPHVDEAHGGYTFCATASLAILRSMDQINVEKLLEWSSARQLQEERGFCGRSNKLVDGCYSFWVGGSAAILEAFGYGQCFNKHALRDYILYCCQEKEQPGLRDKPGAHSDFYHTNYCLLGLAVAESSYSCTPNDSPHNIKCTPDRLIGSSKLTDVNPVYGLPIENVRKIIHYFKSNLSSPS
Assay: Inhibitory activity against farnesyltransferase.
Format: protein-complex assay
Conditions: not given
How it was run: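 Yeast FTase, GST fused at the N-terminus of the β-subunit, expressed in E. coli DH5α and purified on glutathione-agarose. Buffer: 50 mM Tris/HCl pH 7.4, 5 mM MgCl2, 10 μM ZnCl2, 5 mM DTT. Substrates: 7 μM dansyl-GCVLS, 20 μM FPP. Inhibitor in 1% DMSO. IC50 from initial velocities at four or five concentrations, three independent runs, mean ± SD.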

Row | IC50 [nM] | SMILES
1 | 460 | N[C@@H](CS)C(=O)Nc1ccc(NC(=O)Cc2ccc3ccccc3c2)c(C(=O)c2ccccc2)c1
2 | 76 | N[C@@H](CS)C(=O)Nc1ccc(NC(=O)Cc2ccc(Br)cc2)c(C(=O)c2ccccc2)c1
3 | 105 | N[C@@H](CS)C(=O)Nc1ccc(NC(=O)Cc2ccc(Cl)cc2)c(C(=O)c2ccccc2)c1
4 | 480 | N[C@@H](CS)C(=O)Nc1ccc(NC(=O)Cc2ccc(Cl)c(Cl)c2)c(C(=O)c2ccccc2)c1
5 | 4780 | N[C@@H](CS)C(=O)Nc1ccc(NC(=O)c2ccccc2)c(C(=O)c2ccccc2)c1
6 | 650 | N[C@@H](CS)C(=O)Nc1ccc(NC(=O)Cc2ccccc2)c(C(=O)c2ccccc2)c1
7 | 540 | Cc1cccc(CC(=O)Nc2ccc(NC(=O)[C@@H](N)CS)cc2C(=O)c2ccccc2)c1
8 | 115 | N[C@@H](CS)C(=O)Nc1ccc(NC(=O)Cc2ccc([N+](=O)[O-])cc2)c(C(=O)c2ccccc2)c1
9 | 340 | N[C@@H](CS)C(=O)Nc1ccc(NC(=O)Cc2c(Cl)cccc2Cl)c(C(=O)c2ccccc2)c1
10 | 1290 | N[C@@H](CS)C(=O)Nc1ccc(NC(=O)CCc2ccccc2)c(C(=O)c2ccccc2)c1
11 | 1420 | N[C@@H](CS)C(=O)Nc1ccc(NC(=O)C(=O)c2ccccc2)c(C(=O)c2ccccc2)c1
12 | 545 | COc1ccc(CC(=O)Nc2ccc(NC(=O)[C@@H](N)CS)cc2C(=O)c2ccccc2)cc1
13 | 1800 | COC(=O)CCC(=O)Nc1ccc(NC(=O)[C@@H](N)CS)cc1C(=O)c1ccccc1
14 | 77 | Cc1ccc(CC(=O)Nc2ccc(NC(=O)[C@@H](N)CS)cc2C(=O)c2ccccc2)cc1
15 | 100 | Cc1ccc(CS(=O)(=O)Nc2ccc(NC(=O)[C@@H](N)CS)cc2C(=O)c2ccccc2)cc1
16 | 535 | N[C@@H](CS)C(=O)Nc1ccc(NC(=O)Cc2cc(Cl)cc(Cl)c2)c(C(=O)c2ccccc2)c1

Row | IC50 [nM] | SMILES
17 | 8600 | CC(CC(=O)Nc1ccc(NC(=O)[C@@H](N)CS)cc1C(=O)c1ccccc1)CC(C)(C)C (stereo not given in full)
18 | 650 | CC(C(=O)Nc1ccc(NC(=O)[C@@H](N)CS)cc1C(=O)c1ccccc1)c1ccccc1 (stereo not given in full)
19 | 400 | Cc1ccccc1CC(=O)Nc1ccc(NC(=O)[C@@H](N)CS)cc1C(=O)c1ccccc1
20 | 550 | N[C@@H](CS)C(=O)Nc1ccc(NC(=O)CCCC(=O)O)c(C(=O)c2ccccc2)c1
21 | 36 | N[C@@H](CS)C(=O)Nc1ccc(NC(=O)C(c2ccccc2)c2ccccc2)c(C(=O)c2ccccc2)c1
22 | 7600 | CC(=O)Nc1ccc(NC(=O)[C@@H](N)CS)cc1C(=O)c1ccccc1
23 | 2400 | COC(=O)CCCC(=O)Nc1ccc(NC(=O)[C@@H](N)CS)cc1C(=O)c1ccccc1
24 | 2400 | N[C@@H](CS)C(=O)Nc1ccc(NC(=O)Cc2cc(Cl)ccc2Cl)c(C(=O)c2ccccc2)c1
25 | 420 | N[C@@H](CS)C(=O)Nc1ccc(NC(=O)Cc2cccc(Cl)c2Cl)c(C(=O)c2ccccc2)c1
26 | 120 | N[C@@H](CS)C(=O)Nc1ccc(NC(=O)Cc2ccc(Cl)cc2Cl)c(C(=O)c2ccccc2)c1
27 | 4600 | N[C@@H](CS)C(=O)Nc1ccc(NC(=O)c2cccc3ccccc23)c(C(=O)c2ccccc2)c1
28 | 380 | N[C@@H](CS)C(=O)Nc1ccc(NC(=O)Cc2cccc3ccccc23)c(C(=O)c2ccccc2)c1
29 | 85 | N[C@@H](CS)C(=O)Nc1ccc(NS(=O)(=O)Cc2ccccc2)c(C(=O)c2ccccc2)c1
30 | 700 | N[C@@H](CS)C(=O)Nc1ccc(NC(=O)CCC(=O)O)c(C(=O)c2ccccc2)c1
31 | 725 | N[C@@H](CS)C(=O)Nc1ccc(NC(=O)Cc2ccc(C(F)(F)F)cc2)c(C(=O)c2ccccc2)c1

Tested on: HL-60
Assay: Antiproliferative activity against HL60 cell line
Format: functional
Conditions: Homo sapiens
How it was run: (§1)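 Suspended human leukaemic lines (K-562, HL-60, THP-1) grown in RPMI 1640 with penicillin/streptomycin and 10% FBS. About 10 000 cells per well in bicarbonate medium without HEPES. Test substances added in serial twofold dilutions (1:2 to 1:1024). Incubation 72 h, 37 °C, 5% CO2, humidified. Cells counted electronically, each count the mean of three. GI50 read where the concentration–response curve crosses 50% of control counts.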

Row | GI50 [nM] | SMILES
32 | 4200 | N[C@@H](CS)C(=O)Nc1ccc(NC(=O)Cc2ccc(Br)cc2)c(C(=O)c2ccccc2)c1

Tested on: K562
Assay: Antiproliferative activity against K562 cell line
Format: functional
Conditions: Homo sapiens
How it was run: as §1

Row | GI50 [nM] | SMILES
33 | 7900 | N[C@@H](CS)C(=O)Nc1ccc(NC(=O)Cc2ccc(Br)cc2)c(C(=O)c2ccccc2)c1
34 | 8100 | Cc1ccc(CC(=O)Nc2ccc(NC(=O)[C@@H](N)CS)cc2C(=O)c2ccccc2)cc1

Tested on: THP-1
Assay: Antiproliferative activity against THP-1 cell line
Format: functional
Conditions: Homo sapiens
How it was run: as §1

Row | GI50 [nM] | SMILES
35 | 14900 | N[C@@H](CS)C(=O)Nc1ccc(NC(=O)Cc2ccc(Br)cc2)c(C(=O)c2ccccc2)c1
